Measurements from ChEMBL document CHEMBL1125203, “The synthesis and antiviral activity of some 4'-thio-2'-deoxy nucleoside analogues” (J Med Chem, 1991).
Values after ≈ are worked out from the molar mass of the structure shown.

Columns and labels:
[1] = tested on: Vero; assay: Inhibitory dose required to reduce the viability of vero cells by 50%; format: functional, Chlorocebus sabaeus
[2] = Maximum plasma level was measured in mice.; format: ADME, organism-based; conditions: mouse, read-out: Max plasma level
[3] = tested on: Mus musculus; assay: Toxicity of compound was measured after ip administration to mice.; format: organism-based; conditions: in vivo
[4] = tested on: MT4; assay: Minimum inhibitory concentration required to reduce cytopathogenicity of human immunodeficiency virus-1 (HIV-1) in MT-4 cells by 50%; No activity below ID50 observed; format: functional, cell-based
[5] = tested on: Vero; assay: Minimum inhibitory concentration required to reduce cytopathogenicity of Herpes Virus-2 (HSV-2) in vero cells by 50%.; format: functional; conditions: Chlorocebus sabaeus
In short: (§1)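 Plaque reduction: confluent monolayers (HSV-2 in Vero, HSV-1 in MRC-5) infected and overlaid with nutrient agarose holding doubling drug dilutions. Plaques counted after 5 days as % of control, plotted against log concentration, and IC50 read from the plot.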

[6] = tested on: MT4; assay: Inhibitory dose required to reduce the viability of MT-4 cells by 50%; format: functional, Homo sapiens
In short: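 Mock-infected MT-4 cells on the same plate as the HIV test, drug at 100, 10, 1 and 0.1 µM, triplicate wells. Growth inhibition assessed after 5 days by MTT uptake into viable cells, acidified propan-2-ol extraction and spectrophotometric reading.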

[7] = Half life was measured in mice.; format: ADME, organism-based; conditions: mouse, in vivo
[8] = tested on: MRC5; assay: Minimum inhibitory concentration required to reduce cytopathogenicity of Herpes Virus-1 (HSV-1) in MRC -5 cells by 50%.; format: functional; conditions: Homo sapiens; in short: as §1
[9] = tested on: MRC5; assay: Minimum inhibitory concentration required to reduce cytopathogenicity of Varicella Zoster Virus (VZV) in MRC-5 cells by 50%.; format: functional; conditions: Homo sapiens
[10] = tested on: MRC5; assay: Minimum inhibitory concentration required to reduce cytopathogenicity of cytomegalovirus (CMV) in MRC-5 cells by 50%.; format: functional; conditions: Homo sapiens
In short: (§2)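 MRC-5 monolayers in 24-well panels, infected after 24 h and overlaid with 0.5% indubiose A37 medium containing drug at 10 and 100 µM. After 5 days, giant cells (plaques) stained with methylene blue and examined microscopically.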

[11] = tested on: MRC5; assay: Minimum inhibitory concentration required to reduce cytopathogenicity of Cytomegalovirus Virus (CMV) in MRC-5 cells by 50%.; format: functional; conditions: Homo sapiens; in short: as §2

Structure (SMILES) | ID50 [1] [µM] | Cmax [2] [µM] | Toxicity [3] [mg/kg] | MIC50 [4] | MIC50 [5] [µM] | ID50 [6] [µM] | half-life [7] [h] | MIC50 [8] [µM] | MIC50 [9] [µM] | MIC50 [10] [µM] | MIC50 [11] [µM]
O=c1[nH]c(=O)n([C@H]2C[C@H](O)[C@@H](CO)S2)cc1/C=C/Br | > 500 | > 50 | > 40 | No activity | 10 (≈ 3.49 µg/mL) | > 500 | 2 | 0.6 (≈ 0.21 µg/mL) | 0.08 (≈ 0.0279 µg/mL) |  | 
Cc1cn([C@@H]2C[C@H](O)[C@@H](CO)S2)c(=O)[nH]c1=O | > 100 |  |  |  | > 100 | > 100 |  | > 100 |  |  | 
O=c1[nH]c(=O)n([C@@H]2C[C@H](O)[C@@H](CO)S2)cc1/C=C/Br |  |  |  |  | > 500 | > 500 |  | > 500 |  |  | 
Cc1cn(C2CC(N=[N+]=[N-])C(CO)S2)c(=O)[nH]c1=O (stereo not given) | > 100 |  |  | No activity | > 100 | > 100 |  | > 100 |  |  | 
Cc1cn([C@H]2C[C@H](O)[C@@H](CO)S2)c(=O)[nH]c1=O [4'-THIOTHYMIDINE] | 7.1 | > 35 | > 40 | No activity | 2.3 (≈ 0.594 µg/mL) | 1 | 1 | 0.37 (≈ 0.0956 µg/mL) | 10 (≈ 2.58 µg/mL) | 0.98 (≈ 0.253 µg/mL) | 
Nc1nc2c(ncn2COCCO)c(=O)[nH]1 [ACYCLOVIR] | > 500 |  |  |  | 1.8 (≈ 0.405 µg/mL) |  |  | 1.3 (≈ 0.293 µg/mL) |  |  | 100 (≈ 22.5 µg/mL)
O=c1[nH]c(=O)n([C@H]2C[C@H](O)[C@@H](CO)O2)cc1/C=C/Br [BRIVUDINE] | > 500 |  |  |  | 12 (≈ 4 µg/mL) |  |  | 0.03 (≈ 0.00999 µg/mL) | 0.02 (≈ 0.00666 µg/mL) |  | > 100
